Reference: ChEMBL document CHEMBL1154735, “A strategy to minimize reactive metabolite formation: discovery of (S)-4-(1-cyclopropyl-2-methoxyethyl)-6-[6-(difluoromethoxy)-2,5-dimethylpyridin-3-ylamino]-5-oxo-4,5-dihydropyrazine-2-carbonitrile as a potent, orally bioavailable corticotropin-releasing factor-1 receptor antagonist” (J Med Chem, 2009)
Converted amounts (≈) assume the structure as drawn.

Experiments:
[1] = Metabolic stability in NADPH-fortified human liver microsomes assessed as parent compound remaining at 10 uM after 30 mins by HPLC/UV/MS analysis; assay type: ADME, Microsome; settings: read-out: Stability
Method in brief: (§1)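 Pooled rat or human liver microsomes 1 mg/mL, 10 μM substrate, 100 mM potassium phosphate pH 7.4, 37 °C, started with NADPH-regenerating system (1.3 mM NADP+, 3.3 mM glucose-6-phosphate, 3.3 mM MgCl2, 0.5 U/mL G6PDH); GSH 5 mM in trapping runs. Sampled 0 and 30 min, acetonitrile quench; abundance as UV peak area (330–340 nm) fraction of all drug-related components by HPLC/UV/MS.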

[2] = test system: Liver microsomes; assay: Metabolic stability in NADPH-fortified human liver microsomes assessed as GSH adduct formation at 10 uM after 30 mins by HPLC/UV/MS analysis; assay type: ADME, Microsome; settings: 0.5 h; method in brief: as §1
[3] = Metabolic stability in NADPH-fortified rat liver microsomes assessed as parent compound remaining at 10 uM after 30 mins by HPLC/UV/MS analysis; assay type: ADME, Microsome; settings: read-out: Stability; method in brief: as §1
[4] = test system: Liver microsomes; assay: Metabolic stability in NADPH-fortified rat liver microsomes assessed as GSH adduct formation at 10 uM after 30 mins by HPLC/UV/MS analysis; assay type: ADME, Microsome; settings: 0.5 h; method in brief: as §1
[5] = test system: Liver microsomes; assay: Metabolic stability in NADPH-fortified rat liver microsomes assessed as pyrazinone oxidation metabolite formation at 10 uM after 30 mins by HPLC/UV/MS analysis; assay type: ADME, Microsome; settings: 0.5 h; method in brief: as §1
[6] = test system: Liver microsomes; assay: Metabolic stability in NADPH-fortified human liver microsomes assessed as pyrazinone oxidation metabolite formation at 10 uM after 30 mins by HPLC/UV/MS analysis; assay type: ADME, Microsome; settings: 0.5 h; method in brief: as §1
[7] = Metabolic stability in human liver microsomes assessed as compound remaining at 3 uM after 10 mins by HPLC/UV/MS analysis; assay type: ADME, Microsome; settings: read-out: Stability
[8] = Oral bioavailability in Sprague-Dawley rat at 10 mg/kg dosed as aqueous suspension of Labrafil M 1944CS/DMAC/polysorbate 80, 85:10:5 (v/v) after 0.25 to 24 hrs by LC/MS/MS analysis; assay type: ADME, organism-based; settings: in vivo
[9] = AUC in Sprague-Dawley rat at 10 mg/kg, po dosed as aqueous suspension of 1% polysorbate 80 in 0.5% methylcellulose after 0.25 to 24 hrs by LC/MS/MS analysis; assay type: ADME, organism-based; parameters: time upper 24 hr, time lower 0.25 hr, dose 10 mg/kg, route oral; settings: in vivo
[10] = Cmax in Sprague-Dawley rat at 10 mg/kg, po dosed as aqueous suspension of Labrafil M 1944CS/DMAC/polysorbate 80, 85:10:5 (v/v) after 2 to 4 hrs by LC/MS/MS analysis; assay type: ADME, organism-based; parameters: dose 10 mg/kg, route oral; settings: in vivo
[11] = biological target: T1, Corticotropin-releasing factor receptor 1 (Rattus norvegicus, UniProt P35353); assay: Displacement of [125I]Tyr-o-CRF from CRF1 receptor in rat frontal cortex homogenate by binding titration assay; assay type: tissue-based
T1 sequence (P35353 whole entry): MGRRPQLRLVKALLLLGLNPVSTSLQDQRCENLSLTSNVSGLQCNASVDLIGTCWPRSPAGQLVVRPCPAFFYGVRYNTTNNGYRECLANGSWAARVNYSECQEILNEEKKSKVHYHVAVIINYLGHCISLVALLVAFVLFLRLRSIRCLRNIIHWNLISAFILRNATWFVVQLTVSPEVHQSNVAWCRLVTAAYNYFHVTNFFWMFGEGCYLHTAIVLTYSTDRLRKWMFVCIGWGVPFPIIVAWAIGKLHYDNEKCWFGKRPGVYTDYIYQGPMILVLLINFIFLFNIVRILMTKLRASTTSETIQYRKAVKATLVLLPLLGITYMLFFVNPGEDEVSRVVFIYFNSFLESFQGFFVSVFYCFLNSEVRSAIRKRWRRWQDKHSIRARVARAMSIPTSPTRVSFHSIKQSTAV

[12] = Metabolic stability in rat liver microsomes assessed as compound remaining at 3 uM after 10 mins by HPLC/UV/MS analysis; assay type: ADME, Microsome; settings: read-out: Stability
Method in brief: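 Pooled human or rat liver microsomes (1 mg/mL protein) with 3 μM compound and 1.3 mM NADPH in 100 mM sodium phosphate pH 7.4 at 37 °C; final 0.015% DMSO, 0.985% acetonitrile; stopped at 0 and 10 min, percent remaining by LC/MS/MS.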

[13] = Oral bioavailability in Sprague-Dawley rat at 10 mg/kg dosed as aqueous suspension of 1% polysorbate 80 in 0.5% methylcellulose after 0.25 to 24 hrs by LC/MS/MS analysis; assay type: ADME, organism-based; settings: in vivo
[14] = Volume of distribution at steady state in Sprague-Dawley rat at 2 mg/kg, iv after 0.17 to 24 hrs by LC/MS/MS analysis; assay type: ADME, organism-based; parameters: dose 2 mg/kg, route intravenous; settings: in vivo, read-out: Vdss
Method in brief: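 Sprague–Dawley rats (n = 3) dosed 2 mg/kg iv in PEG:ethanol 90:10 (v/v) at 1 mL/kg. Plasma stored at –20 °C and quantified by LC/MS/MS after acetonitrile precipitation with internal standard.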

[15] = Clearance in Sprague-Dawley rat at 2 mg/kg, iv after 0.17 to 24 hrs by LC/MS/MS analysis; assay type: ADME, organism-based; parameters: dose 2 mg/kg, route intravenous; settings: in vivo
[16] = Cmax in Sprague-Dawley rat at 10 mg/kg, po dosed as aqueous suspension of 1% polysorbate 80 in 0.5% methylcellulose after 2 to 4 hrs by LC/MS/MS analysis; assay type: ADME, organism-based; parameters: dose 10 mg/kg, route oral; settings: in vivo
[17] = Half life in Sprague-Dawley rat at 2 mg/kg, iv by LC/MS/MS analysis; assay type: ADME, organism-based; parameters: dose 2 mg/kg, route intravenous; settings: in vivo
[18] = AUC in Sprague-Dawley rat at 10 mg/kg, po dosed as aqueous suspension of Labrafil M 1944CS/DMAC/polysorbate 80, 85:10:5 (v/v) after 0.25 to 24 hrs by LC/MS/MS analysis; assay type: ADME, organism-based; parameters: time 0.25-24 hr, dose 10 mg/kg, route oral; settings: plasma
[19] = Fraction unbound in human serum after 3 to 7 hrs by equilibrium dialysis; assay type: ADME, cell-free
Method in brief: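 Human serum spiked with compound, equilibrium-dialysed against isotonic phosphate buffer for 3 or 7 h (depending on system) at 37 °C; both sides measured by LC/MS/MS, unbound fraction as buffer/serum concentration ratio.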

[20] = Octanol-water partition coefficient, log D at pH 7.4; assay type: physicochemical
Method in brief: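 Partitioning between octanol and water at pH 7.4.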

[21] = Aqueous solubility at pH 1; assay type: physicochemical
[22] = Dissociation constant, pKa by spectrophotometric titration method; assay type: physicochemical
Method in brief: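 Spectrophotometric titration over pH 2–11 in varying acetonitrile/water mixtures, extrapolated to 0% cosolvent.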

[23] = Aqueous solubility at pH 6.5; assay type: physicochemical

## C[C@@H](C1CC1)n1cc(Cl)nc(Nc2c(Cl)cc(OC(F)F)cc2Cl)c1=O
[1]
  remaining at 0.5 h, 10 µM: 85%
[2]
  Activity: 2%
[3]
  remaining at 0.5 h, 10 µM: 74%
[4]
  Activity: 5%
[5]
  Activity: 20%
[6]
  Activity: 12%

## Cc1cc(Nc2nc(C#N)cn([C@H](C)C3CC3)c2=O)c(C)nc1OC(F)F
[7]
  remaining at 10 min, 3 µM: 100%
[1]
  remaining at 0.5 h, 10 µM: 88%
[8]
  bioavailability: 82%
[9]
  AUC: 4.6 µM·h
[10]
  Cmax: 1400 nM
[11]
  IC50: 0.82 nM
[2]
  Activity: 7%
[3]
  remaining at 0.5 h, 10 µM: 80%
[12]
  remaining at 10 min, 3 µM: 89%
[13]
  bioavailability: 38%
[4]
  Activity: 8%
[14]
  Vd: 11 L/kg
[15]
  clearance: 36 mL/min/kg
[16]
  Cmax: 560 nM
[5]
  Activity: < 1%
[6]
  Activity: < 1%
[17]
  half-life: 432 min
[18]
  AUC: 9.9 µM·h
[19]
  fraction unbound: 0.016

## COC[C@@H](C1CC1)n1cc(Cl)nc(Nc2cc(C)c(OC)nc2C)c1=O
[7]
  remaining at 10 min, 3 µM: 40%
[11]
  IC50: 1.1 nM
[12]
  remaining at 10 min, 3 µM: 13%

## COC[C@H](C1CC1)n1cc(Cl)nc(Nc2cc(C)c(OC)nc2C)c1=O
[20]
  logD: 3.9
[21]
  solubility: 116 µg/mL (≈ 306 µM)
[7]
  remaining at 10 min, 3 µM: 48%
[8]
  bioavailability: 26%
[9]
  AUC: 1.3 µM·h
[10]
  Cmax: 510 nM
[11]
  IC50: 1.5 nM
[22]
  pKa: 3.1
[12]
  remaining at 10 min, 3 µM: 24%
[13]
  bioavailability: 11%
[14]
  Vd: 19 L/kg
[15]
  clearance: 38 mL/min/kg
[16]
  Cmax: 180 nM
[23]
  solubility: 6 µg/mL (≈ 15.8 µM)
[17]
  half-life: 1140 min
[18]
  AUC: 3 µM·h
[19]
  fraction unbound: 0.021

## COC[C@@H](C1CC1)n1cc(C#N)nc(Nc2cc(C)c(OC(F)F)nc2C)c1=O
[7]
  remaining at 10 min, 3 µM: 78%
[11]
  IC50: 1.4 nM
[12]
  remaining at 10 min, 3 µM: 64%

## COC[C@H](C1CC1)n1cc(C#N)nc(Nc2cc(C)c(OC)nc2C)c1=O
[7]
  remaining at 10 min, 3 µM: 60%
[11]
  IC50: 12 nM
[12]
  remaining at 10 min, 3 µM: 51%

## COc1nc(C)c(Nc2nc(Cl)cn([C@H](C)C3CC3)c2=O)cc1C
[7]
  remaining at 10 min, 3 µM: 77%
[11]
  IC50: 1.5 nM
[12]
  remaining at 10 min, 3 µM: 55%

## COC[C@@H](C1CC1)n1cc(Cl)nc(Nc2cc(C)c(OC(F)F)nc2C)c1=O
[7]
  remaining at 10 min, 3 µM: 84%
[8]
  bioavailability: 48%
[10]
  Cmax: 440 nM
[11]
  IC50: 0.5 nM
[12]
  remaining at 10 min, 3 µM: 46%
[14]
  Vd: 42 L/kg
[15]
  clearance: 31 mL/min/kg
[17]
  half-life: 960 min
[18]
  AUC: 4.7 µM·h
[19]
  fraction unbound: 0.008

## CC[C@H](C1CC1)n1cc(Cl)nc(Nc2cc(C)c(OC(F)F)nc2C)c1=O
[7]
  remaining at 10 min, 3 µM: 100%
[11]
  IC50: 0.21 nM
[12]
  remaining at 10 min, 3 µM: 56%
